Source: ChEMBL document CHEMBL5030534, “Discovery of Novel Anti-Breast-Cancer Inhibitors by Synergistically Antagonizing Microtubule Polymerization and Aryl Hydrocarbon Receptor Expression” (J Med Chem, 2021)
The source made the active and inactive calls. The rule behind the calls is not given here.

Columns and labels:
Tubulin (Homo sapiens) = Tubulin (Homo sapiens) (UniProt P68371+Q9H4B7+P0DPH7+P68366+Q13509+Q71U36+P04350+Q3ZCM7+P07437+P68363+Q9BQE3+Q6PEY2+Q13885+Q9BVA1+Q9BUF5); test: Induction of microtubule damage in human MCF7 cells at 0.5 nM incubated for 48 hrs by DAPI staining based immunofluorescence assay; type: cell-based
Outline: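 Blocked with goat serum for 20 min, probed with anti-β-tubulin for 2 h, fluorescent secondary antibody and DAPI nuclear stain, imaged by laser confocal microscopy.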

[1] = Toxicity in BALB/c nude mouse xenografted with human MCF7 cells assessed as effect on spleen at 0.5 to 1 mg/kg, iv administered every 2 days for 21 days by H and E staining based assay; type: organism-based; settings: in vivo, 504 h, dose 0.5-1 mg/kg, time 21 day
Outline: (§1)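 Nude mice given 6 × 10⁶ MCF-7 cells subcutaneously on right flank; after 7 days randomized, eight per group. iv dosing every 2 days at 0.5 or 1 mg/kg; vehicle 10% DMSO/5% Tween 80/85% saline; paclitaxel 10 mg/kg and CA-4 20 mg/kg references. Body weight every 2 days; killed after 21 days; organs fixed, paraffin-sectioned, H&E stained.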

MCF7 [2] = test: Inhibition of AhR signalling in human MCF7 cells assessed as reduction in AhR level incubated for 24 hrs by Western blot analysis; type: functional, cell-based; settings: dose 1-4 nM
Outline: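 MCF-7 cells seeded 4 × 10⁵ per well, grown 24 h, then exposed to DMSO or 1, 2, 4 nM for 24 h; BAY 2416964 served as AhR antagonist reference. Lysates adjusted to 3 mg/mL protein by BCA, resolved on 4−20% SDS-PAGE, immunoblotted; AhR and CYP1A1 bands normalized to GAPDH. Three independent runs.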

[3] = target: T1, Aryl hydrocarbon receptor (Homo sapiens, UniProt P35869); test: Inhibition of AhR signalling in human MCF7 cells assessed as reduction in AhR level at 2 nM incubated for 24 hrs in presence of DMBA by Western blot analysis; type: cell-based; settings: mcf7, 24 h, 0.002 µM
T1 sequence (P35869 whole entry): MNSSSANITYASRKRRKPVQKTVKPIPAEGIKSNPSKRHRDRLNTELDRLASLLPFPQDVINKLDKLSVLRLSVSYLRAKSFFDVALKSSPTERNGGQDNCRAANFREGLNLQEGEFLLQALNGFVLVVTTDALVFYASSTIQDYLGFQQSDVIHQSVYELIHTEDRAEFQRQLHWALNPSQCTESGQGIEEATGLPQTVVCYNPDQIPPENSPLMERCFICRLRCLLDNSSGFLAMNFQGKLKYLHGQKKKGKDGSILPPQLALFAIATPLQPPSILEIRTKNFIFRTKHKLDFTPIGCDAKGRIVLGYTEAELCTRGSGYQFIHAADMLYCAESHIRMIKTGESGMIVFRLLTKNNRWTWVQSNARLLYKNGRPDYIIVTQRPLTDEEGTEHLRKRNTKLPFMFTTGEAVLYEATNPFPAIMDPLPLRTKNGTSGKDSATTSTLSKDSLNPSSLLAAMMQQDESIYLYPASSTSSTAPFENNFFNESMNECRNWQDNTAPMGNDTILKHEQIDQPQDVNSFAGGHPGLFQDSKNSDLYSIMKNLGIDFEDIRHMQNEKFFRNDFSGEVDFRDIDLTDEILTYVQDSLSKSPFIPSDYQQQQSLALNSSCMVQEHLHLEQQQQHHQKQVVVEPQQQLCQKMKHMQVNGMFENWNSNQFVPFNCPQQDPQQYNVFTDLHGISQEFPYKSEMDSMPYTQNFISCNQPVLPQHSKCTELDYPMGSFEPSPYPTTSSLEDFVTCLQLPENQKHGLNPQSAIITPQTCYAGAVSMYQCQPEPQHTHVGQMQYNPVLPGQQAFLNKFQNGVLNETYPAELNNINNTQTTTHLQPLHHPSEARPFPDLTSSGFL
Outline: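 MCF-7 treated with DMBA (400 nM), DMBA plus 2 nM, or 2 nM alone. AhR measured by Western blot relative to loading control; n = 3.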

[4] = Toxicity in BALB/c nude mouse xenografted with human MCF7 cells assessed as effect on lung at 0.5 to 1 mg/kg, iv administered every 2 days for 21 days by H and E staining based assay; type: organism-based; settings: in vivo, 504 h, dose 0.5-1 mg/kg, time 21 day; outline: as §1
MCF7 [5] = test: Induction of apoptosis in human MCF7 cells assessed as viable cells at 2 nM measured after 24 hrs by Annexin V-FITC and PI staining based flow cytometry assay (reference value: 96.8%); type: functional; settings: read-out: Activity
MCF7 [6] = test: Antiproliferative activity against human MCF7 cells assessed as cell growth inhibition at 2 nM in presence of DMBA; type: functional, cell-based
MCF7 [7] = test: Induction of mitochondrial membrane potential loss in human MCF7 cells at 2 nM measured after 24 hrs by JC-1 staining based flow cytometry analysis (reference value: 3.01%); type: functional
MCF7 [8] = test: Antitumor activity against human MCF7 cells xenografted in BALB/c nude mouse assessed as decrease in tumor weight at 1 mg/kg, iv administered every 2 days for 21 days and measured every 2 days; type: functional; parameters: scale not given: the % may be the effect or the level left; settings: time 21 day
Outline: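 MCF-7 cells (6 × 10⁶) injected subcutaneously into right flank of BALB/c nude mice; after 7 days animals randomized, eight per group. Dosing iv every 2 days for 21 days, vehicle 10% DMSO/5% Tween 80/85% saline. Tumor size and body weight recorded every 2 days; tumors excised and weighed at sacrifice.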

MCF7 [9] = test: Induction of apoptosis in human MCF7 cells assessed as late apoptotic cells at 2 nM measured after 24 hrs in presence of DMBA by Annexin V-FITC and PI staining based flow cytometry assay (reference value: 1.5%); type: functional
MCF7 [10] = test: Induction of apoptosis in human MCF7 cells assessed as late apoptotic cells at 2 nM measured after 24 hrs by Annexin V-FITC and PI staining based flow cytometry assay (reference value: 1.5%); type: functional
MCF7 [11] = test: Cell cycle arrest in human MCF7 cells assessed as accumulation of cells at G2/M phase at 0.5 to 2 nM measured after 24 hrs by propidium iodide staining based flow cytometric analysis relative to control; type: functional; settings: dose 0.5-2 nM
Outline: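 MCF-7 seeded 4 × 10⁵ per well for 24 h, treated with DMSO or 0.5, 1, 2 nM. Fixed in 75% ethanol at −20 °C for 12 h, stained with PI by cell-cycle kit, analysed by flow cytometry. Three runs.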

MCF-10A = test: Antiproliferative activity against human MCF-10A cells assessed as reduction in cell viability incubated for 48 hrs by MTT assay; type: cell-based
Outline: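 Cells seeded at 5 × 10³ per well, incubated overnight, then exposed to a range of compound concentrations for 48 h. MTT added for 4 h, medium replaced with DMSO, absorbance read at 570 nm. MCF-7, L-O2 grown in DMEM; MCF-10A, MCF-7/ADR in RPMI 1640. Three independent runs.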

MCF7 [12] = test: Induction of apoptosis in human MCF7 cells assessed as early apoptotic cells at 2 nM measured after 24 hrs by Annexin V-FITC and PI staining based flow cytometry assay (reference value: 0.90%); type: functional
MCF7 [13] = test: Induction of apoptosis in human MCF7 cells assessed as late apoptotic cells at 2 nM measured after 24 hrs by Annexin V-FITC and PI staining based flow cytometry assay (reference value: 2.06%); type: functional

Cc1nc(N(C)c2ccc3c(c2)cc(C)n3C)c2ccccc2n1
Activity (Tubulin (Homo sapiens)): inactive | Activity [1]: Non-Toxic | inhibition (MCF7 [2]): Dose-Dependent Effect | inhibition (INH) [3]: Active | Activity [4]: Non-Toxic | viability at 0.002 µM (MCF7 [5]): 38.3% | Activity (MCF7 [6]): Active | Activity (MCF7 [7]): 24.7% | Activity (MCF7 [8]): 81.1% | Activity (MCF7 [9]): 22% | Activity (MCF7 [10]): 44.7% | Activity (MCF7 [11]): 46.87% | IC50 (MCF-10A): 9.3 nM | Activity (MCF7 [12]): 12.1% | Activity (MCF7 [13]): 45.1%
